The list is not random: actives were taken first. Their share in the collection is about 2.2%.
E-selectin induc: E-selectin induction in HUVECs, primary screen, imaging, HUVEC, immunofluorescence imaging, single point; AID 686992, 2013; normalized: neutral wells 0, TNF-alpha wells 100; 0.37% of 260,000 active; activation, % at 7.58 µM;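 active means mean E-selectin-positive cell signal at least 10% of the positive control, reached in at least 60% of replicates, without over 20% cell loss; inconclusive means no rule given, readout overlaps actives, possibly toxicity-flagged; inactive means the rest, including those meeting only one limit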
Target sequence (P16581 whole entry, looked up): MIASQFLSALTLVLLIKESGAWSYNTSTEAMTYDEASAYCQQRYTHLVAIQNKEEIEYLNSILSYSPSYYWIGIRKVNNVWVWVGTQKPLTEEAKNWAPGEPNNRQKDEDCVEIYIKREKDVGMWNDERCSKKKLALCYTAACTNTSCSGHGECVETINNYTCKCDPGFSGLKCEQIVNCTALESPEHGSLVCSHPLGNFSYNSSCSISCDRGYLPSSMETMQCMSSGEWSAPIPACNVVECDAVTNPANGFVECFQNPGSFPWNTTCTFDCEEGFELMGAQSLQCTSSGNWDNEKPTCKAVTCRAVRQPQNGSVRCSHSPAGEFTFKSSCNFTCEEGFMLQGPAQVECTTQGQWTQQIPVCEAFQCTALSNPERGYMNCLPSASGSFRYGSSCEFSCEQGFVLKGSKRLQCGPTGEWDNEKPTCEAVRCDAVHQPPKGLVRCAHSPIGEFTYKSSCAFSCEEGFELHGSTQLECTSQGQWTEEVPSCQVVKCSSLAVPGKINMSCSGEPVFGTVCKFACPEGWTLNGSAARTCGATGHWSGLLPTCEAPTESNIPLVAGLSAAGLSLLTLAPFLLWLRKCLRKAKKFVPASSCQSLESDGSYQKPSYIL
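System: HUVEC, human umbilical vein endothelial cells; quantity: 3,000 cells/well; buffer or medium: EGM-2 medium, gelatin-coated wells; dosing: single-point compound dose; detection: immunofluorescence imaging; evaluation: % PE-positive cells; benchmarks: TNF-alpha, DMSO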
DENV2 CPE rescue: inhibitors of DENV2 cytopathic effect, primary screen, cell-based, plate reader, single concentration; CPE inhibition, % at 9.99 µM; DENV2-infected cells, cytopathic effect rescue; 1.7% of 350,000 active; in the data active means CPE inhibition above about 20%, passing the limit was not always enough; inconclusive means no clear call, values can overlap the other calls; tested in BHK-21 cells;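 further: 0% = median of neutral control wells and 100% = median of positive control wells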
Statin myotox sup: suppressors of statin myotoxicity in C2C12 myotubes, primary screen, cell-based, single point, plate reader | rescue of ATP level, % at 7.49 µM | C2C12 myotubes + simvastatin, ATP luminescence, 48 h; scaled: DMSO 0, geranylgeraniol control 100 | 0.78% of 330,000 active;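 active means mean ATP rescue above about 67%, or every replicate alone reaching that limit, limit read from the data, passing the limit was not always enough; inconclusive means no clear call, values can overlap the other calls; inactive means mean under the limit and some replicate under it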;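 further: myotubes were challenged with 10 µM simvastatin during compound exposure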
The depositor's hits bear a star; ? = inconclusive; . = no result given.

SMILES	E-selectin induc	DENV2 CPE rescue	Statin myotox sup
CCOc1ccc(C(=O)NN2CCOCC2)cc1	0.4	153.5*	-1.1
CCN(CC(=O)Nc1c(F)cccc1F)C(=O)/C=C/c1ccc2c(c1)OCO2	.	84.3*	17.5
Cc1ccc2[nH]c(-c3cccc(F)c3)cc(=O)c2c1	0.1	.	-62.8
COCCC(=O)NC12CC3CC(CC(C3)C1)C2	.	.	-7.8
OC[C@@H]1[C@@H](c2ccccc2)C2(CN(CC3CC3)C2)N1Cc1ccc(F)cc1	-0.2	23.4*	.
CC(C)NC(=O)Nc1cccc2c1O[C@H](CN(C)S(=O)(=O)c1ccc(Cl)cc1)[C@H](C)CN([C@H](C)CO)C2=O	-9.5	-2.6	-0.5
CC(C)(C)OC(=O)N1CCC(C(=O)N[C@@H](Cc2ccccc2)C(=O)O)CC1	.	.	114.6*
C[C@@H]1CN([C@@H](C)CO)C(=O)c2cc(NS(=O)(=O)c3cn(C)cn3)ccc2O[C@@H](C)CCCCO[C@@H]1CN(C)C(=O)Cc1ccccc1	0.1	63.2*	39.6
COc1cc(CN2CCCC(C(=O)c3ccc(C(C)(C)C)cc3)C2)cc(OC)c1O (centres undefined)	.	25.8*	-2.4
CC(C)NC(=O)N(C)C[C@H]1Oc2ccc(NC(=O)C3CC3)cc2CC(=O)N([C@H](C)CO)C[C@@H]1C	.	-10.7	-53.7
Cc1noc(C)c1NC(=O)N(C)C[C@H]1Oc2ccc(NC(=O)c3ccncc3)cc2C(=O)N([C@H](C)CO)C[C@H]1C	347.6*	11.5	13.9
COCC(=O)Nc1ccc2c(c1)C(=O)N(C)C[C@H](OC)[C@@H](C)CN(C(=O)CC1CC1)[C@@H](C)CO2	-0.2	6.5	17.4
CC(C)(C(=O)N1CCC1(C)C(=O)Nc1ccccc1Br)c1ccccc1 (centres undefined)	0.0	24.7*	7.1
C[C@@H]1CN([C@H](C)CO)C(=O)c2cccc(NS(=O)(=O)c3ccccc3)c2O[C@@H]1CN(C)S(C)(=O)=O	-0.1	4.3	32.3
CN(C)S(=O)(=O)c1ccc(S(=O)(=O)N(Cc2ccco2)Cc2ccccc2Cl)cc1	.	.	-61.7
CN(C)CC(=O)N1CCCCN2[C@@H](CO)[C@@H](c3ccc(-c4cccnc4)cc3)[C@@H]2C1	-0.2	-8.9	.
S=C1N(c2ccccc2)C(c2ccccc2)N2CCCN12 (centres undefined)	.	.	132.0*
C[C@H](CO)N1C[C@H](C)[C@H](CN(C)C(=O)c2ccc(F)cc2)Oc2cc(C3=CCCCC3)ccc2S1(=O)=O	-0.9	-12.0	-40.9
Cc1noc(C)c1S(=O)(=O)Nc1ccc2c(c1)C(=O)N([C@@H](C)CO)C[C@H](C)[C@H](CN(C)C)O2	0.4	-2.3	-13.9
CNC[C@H]1OCCCC[C@H](C)Oc2ccc(NC(=O)Nc3ccccc3)cc2C(=O)N([C@H](C)CO)C[C@@H]1C	1.2	0.2	25.6
C[C@@H]1CN([C@H](C)CO)C(=O)c2cc(NC(=O)c3ccncc3)ccc2O[C@@H]1CN(C)Cc1ccc(Cl)c(Cl)c1	0.1	-7.1	24.4
CCC(=O)N[C@@H]1CC[C@H](CCNC(=O)Nc2ccc(F)cc2)O[C@@H]1CO	-0.1	-2.3	-3.7
COc1ccc(S(=O)(=O)N2CCC(C(=O)NCCC(=O)NCc3ccccn3)CC2)cc1	0.6	35.7*	-0.5
CCO[C@H]1OC(C(=O)NC2CC2)=C[C@@H](c2coc3ccccc3c2=O)[C@@H]1CCCO	0.0	-5.3	2.1
CCCN1C[C@H](C)[C@@H](OC)CN(C)C(=O)c2ccc(NC(=O)c3cccc(F)c3)cc2OC[C@@H]1C	0.0	28.7*	3.6
SMILES	E-selectin induc	DENV2 CPE rescue	Statin myotox sup
COC(=O)[C@]12CCCCC=C1N(CCC1=CCCCC1)C(=O)[C@H](CC(=O)NCc1ccc(OC)c(OC)c1)C2	-0.1	3.8	.
COc1ccc2c3c([nH]c2c1)[C@@H](CO)N(C(=O)c1ccccn1)CC31CN(C(=O)C2CCC2)C1	-0.3	-6.3	.
CCC(=O)N1[C@H](CO)[C@@H](c2ccc(-c3ccccc3OC)cc2)C12CN(C(C)=O)C2	0.3	15.0	.
COc1ccc2c3c([nH]c2c1)[C@H](CO)N(Cc1ccccc1Cl)CC31CCN(C(C)=O)CC1	-0.5	22.5*	.
CC(=O)c1cccc(NC(=O)CN(c2ccc(F)cc2)S(C)(=O)=O)c1	.	.	3.5
CSc1nc(-c2ccco2)nn1S(=O)(=O)c1ccc(C)cc1	0.3	3.3	-2.9

Compound activity deposited in PubChem BioAssay by Broad Institute.
